Assay results: ChEMBL document CHEMBL1133007, “Synthesis and in vitro evaluation of novel morpholinyl- and methylpiperazinylacyloxyalkyl prodrugs of 2-(6-methoxy-2-naphthyl)propionic acid (Naproxen) for topical drug delivery” (J Med Chem, 2000)
Converted amounts (≈) assume the structure as drawn.

How the values were obtained:
[1] = Evaluated for the time by which 50% of total naproxen is formed in 80% human serum at a pH of 7.4; format: ADME; details: pH 7.4
How it was run: (§1)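 Human serum diluted to 80% with 0.16 M phosphate buffer pH 7.4, 37 °C. Prodrug dissolved in buffer, then preheated serum added. Aliquots were quenched in ethanol and centrifuged, and the supernatant was analysed by HPLC for remaining prodrug and released naproxen. Pseudo-first-order t1/2 came from the slope of log remaining prodrug vs time. f50% is the time at which 50% of total naproxen formed. Mean of n = 2.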

[2] = Evaluated for the apparent partition coefficient between 1-octanol and phosphate buffer at pH 5.0.; format: physicochemical; details: 1-octanol/phosphate buffer
How it was run: (§2)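 Shake-flask log Papp at room temperature. Compound in phosphate buffer (pH 5.0 or 7.4) was shaken with buffer-saturated 1-octanol for 30 min (pH 5.0) or 15 min (pH 7.4), and phases were separated by centrifugation. Buffer-phase concentration was measured by HPLC before and after partitioning.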

[3] = Evaluated for the solubility in aqueous solution at pH 7.4; format: ADME
How it was run: (§3)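 Excess compound was stirred in 0.16 M phosphate buffer at room temperature, 60 min at pH 5.0 or 30 min at pH 7.4, with pH held constant. The mixture was filtered (0.45 µm) and the filtrate quantified by reversed-phase HPLC.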

[4] = Evaluated for the apparent partition coefficient between 1-octanol and phosphate buffer at pH 7.4; format: physicochemical; details: 1-octanol/phosphate buffer; how it was run: as §2
[5] = Evaluated for 50% hydrolysis rate in phosphate buffer at 5.0 at 37 degrees C; format: ADME; details: pH 5
How it was run: (§4)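 Chemical stability in phosphate buffer (0.16 M, ionic strength 0.5) at pH 7.4 or 5.0, in a 37 °C thermostatted water bath. Samples were taken at intervals and analysed by HPLC for remaining prodrug. Pseudo-first-order t1/2 was calculated from the slope of the linear part of log remaining prodrug vs time.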

[6] = Evaluated for 50% hydrolysis rate in phosphate buffer at pH 7.4 at 37 degrees C; format: ADME; how it was run: as §4
[7] = species on record: Homo sapiens; experiment: Evaluated for the Steady-state fluxes (Jss) for delivery of total Naproxen species through excised human skin in vitro in isotonic phosphate buffer (0.05 M) at pH 7.4; format: ADME
How it was run: (§5)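 Excised postmortem human skin, epidermis heat-separated (60 °C water, 2 min), dried, frozen, then rehydrated and mounted in Franz-type diffusion cells (area 0.71 cm2). Donor was a saturated suspension in 0.05 M phosphate buffer at the stated pH. Receptor was isotonic 0.05 M phosphate pH 7.4, stirred at 37 °C and sampled at intervals. Total naproxen, intermediate and prodrug were measured by HPLC. Jss is the steady-state slope per area; mean ± SE, n = 3-12.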

[8] = Evaluated for 50% hydrolysis rate in 80% human serum at a pH of 7.4; format: ADME; details: pH 7.4; how it was run: as §1
[9] = Evaluated for the solubility in aqueous solution at pH 5.0; format: ADME; how it was run: as §3
[10] = species on record: Homo sapiens; experiment: Evaluated for the Steady-state fluxes (Jss) for delivery of total Naproxen species through excised human skin in vitro in isotonic phosphate buffer (0.05 M) at pH 5.0; format: ADME; how it was run: as §5
[11] = species on record: Homo sapiens; experiment: Evaluated for the Steady-state fluxes (Jss) for delivery of total Naproxen species through excised human skin in Vitro in Isotonic phosphate buffer (0.05 M) at pH 5.0; format: ADME; how it was run: as §5
[12] = species on record: Homo sapiens; experiment: Evaluated for the Steady-state fluxes (Jss) for delivery of total Naproxen species through excised human skin in Vitro in Isotonic phosphate buffer (0.05 M) at pH 7.4; format: ADME; how it was run: as §5
[13] = species on record: Homo sapiens; experiment: Evaluated for the Steady-state fluxes (Jss) for delivery of total Naproxen species through excised human skin in vitro in Isotonic phosphate buffer (0.05 M) at pH 5.0; format: ADME; how it was run: as §5
[14] = Evaluated for the hydrolysis rate in phosphate buffer at 5.0 at 37 degrees Centigrade.; format: ADME; details: pH 5; how it was run: as §4
[15] = Evaluated for the hydrolysis rate in 80% human serum (mean; n=2) at a pH of 7.4; format: ADME; details: pH 7.4; how it was run: as §1
[16] = Evaluated for the hydrolysis rate in phosphate buffer at pH 7.4 at 37 degrees Centigrade; format: ADME; how it was run: as §4

50% naproxen formed [1] | logD [2] | solubility [3] | logD [4] | half-life [5] | half-life [6] | Jss [7] | half-life [8] | solubility [9] | Jss [10] | Jss [11] | Jss [12] | Jss [13] | half-life [14] | half-life [15] | half-life [16] | Structure (SMILES)
25 min | 2.62 | 0.07 mM (≈ 28.1 µg/mL) | 2.14 | 161 h | 33.6 h | 0.7 nM hr-1 cm**-2 | 0.333 h | 0.05 mM (≈ 20.1 µg/mL) | 0.6 nM hr-1 cm**-2 |  |  |  |  |  |  | COc1ccc2cc(C(C)C(=O)OCCOC(=O)CN3CCOCC3)ccc2c1 (configuration not stated)
22 min | 0.43 | 4.1 mM (≈ 1700 µg/mL) | 1.16 | 1600 h | 57.6 h |  | 0.433 h | 5.3 mM (≈ 2200 µg/mL) |  | 2.2 nM hr-1 cm**-2 | 24.6 nM hr-1 cm**-2 |  |  |  |  | COc1ccc2cc(C(C)C(=O)OCCOC(=O)CN3CCN(C)CC3)ccc2c1 (configuration not stated)
3 min | 1.41 | 50 mM (≈ 23500 µg/mL) | 2.69 | 893 h | 48 h |  | 0.0167 h | 61 mM (≈ 28700 µg/mL) |  |  | 13.2 nM hr-1 cm**-2 | 1.2 nM hr-1 cm**-2 |  |  |  | COc1ccc2cc(C(C)C(=O)OCCCCOC(=O)CCCN3CCN(C)CC3)ccc2c1 (configuration not stated)
5 min | 1.2 | 432 mM (≈ 197000 µg/mL) | 3.04 |  |  | 7.7 nM hr-1 cm**-2 |  | 142 mM (≈ 64700 µg/mL) | 0.6 nM hr-1 cm**-2 |  |  |  | 432 h | 4 min | 16.8 h | COc1ccc2cc(C(C)C(=O)OCCCCOC(=O)CCN3CCN(C)CC3)ccc2c1 (configuration not stated)
11 min |  |  |  |  |  |  | 0.217 h |  |  |  |  |  |  |  |  | COc1ccc2cc(C(C)C(=O)OCCCCOC(=O)CN3CCOCC3)ccc2c1 (configuration not stated)
7 min | 0.94 | 8.8 mM (≈ 3890 µg/mL) | 1.3 | 1920 h | 182 h |  | 0.05 h | 16.2 mM (≈ 7170 µg/mL) |  | 0.2 nM hr-1 cm**-2 | 7.2 nM hr-1 cm**-2 |  |  |  |  | COc1ccc2cc(C(C)C(=O)OCCCCOC(=O)CN3CCN(C)CC3)ccc2c1 (configuration not stated)
